Laboratory results as given in ChEMBL document CHEMBL1123129, “Hypolipidemic activity of indan-1,3-dione derivatives in rodents” (J Med Chem, 1985).

How the values were obtained:
[1] = system: Rattus norvegicus; experiment: Compound was evaluated for the hypolipidemic activity at 20 mg/kg per day orally for 14 days on triglycerides content in rat VLDL; assay type: functional; details: route oral
In short: (§1)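 Male Sprague–Dawley rats (~300 g) were dosed orally each day. Blood was drawn from the abdominal vein. Lipoprotein fractions (chylomicron, VLDL, LDL, HDL) were separated by the Hatch–Lees and Havel methods. Each fraction was assayed for cholesterol, triglyceride (enzymatic kit), neutral lipids, phospholipids and Lowry protein. Values are % of 1% CMC vehicle control, N = 6.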

[2] = system: Rattus norvegicus; experiment: Compound was evaluated for the hypolipidemic activity at 20 mg/kg per day orally for 14 days on triglycerides content in rat HDL; assay type: functional; details: route oral; in short: as §1
[3] = system: Rattus norvegicus; experiment: Compound was evaluated for the hypolipidemic activity at 20 mg/kg per day orally for 14 days on neutral lipids content in rat HDL; assay type: functional; details: route oral; in short: as §1
[4] = system: Mus musculus; experiment: In Vivo effect for the hypolipidemic activity on phosphatidate phosphohydrolase in CF1 mice after 16 days administered orally at a dose of 40 mg/kg; assay type: organism-based; parameters: dose 40 mg/kg
In short: (§2)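 CF1 male mice are dosed orally at 10–60 mg/kg per day for 16 days, with 1% CMC as the control vehicle. Liver is homogenized at 10% in 0.25 M sucrose + 0.001 M EDTA, pH 7.2. Enzymes are assayed by literature methods, with Lowry protein. Activity is given as % of control (X ± SD, N = 6), with p from Student's t test.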

[5] = target: Acetyl-coenzyme A synthetase, cytoplasmic (Mus musculus) (UniProt Q9QXG4); experiment: In Vivo effect for the hypolipidemic activity on Acetyl-coenzyme A synthetase in CF1 mice after 16 days of oral administration at a dose of 20 mg/kg; assay type: functional, organism-based; parameters: dose 20 mg/kg; in short: as §2
Chain of Acetyl-coenzyme A synthetase, cytoplasmic (Mus musculus) (Q9QXG4 whole entry): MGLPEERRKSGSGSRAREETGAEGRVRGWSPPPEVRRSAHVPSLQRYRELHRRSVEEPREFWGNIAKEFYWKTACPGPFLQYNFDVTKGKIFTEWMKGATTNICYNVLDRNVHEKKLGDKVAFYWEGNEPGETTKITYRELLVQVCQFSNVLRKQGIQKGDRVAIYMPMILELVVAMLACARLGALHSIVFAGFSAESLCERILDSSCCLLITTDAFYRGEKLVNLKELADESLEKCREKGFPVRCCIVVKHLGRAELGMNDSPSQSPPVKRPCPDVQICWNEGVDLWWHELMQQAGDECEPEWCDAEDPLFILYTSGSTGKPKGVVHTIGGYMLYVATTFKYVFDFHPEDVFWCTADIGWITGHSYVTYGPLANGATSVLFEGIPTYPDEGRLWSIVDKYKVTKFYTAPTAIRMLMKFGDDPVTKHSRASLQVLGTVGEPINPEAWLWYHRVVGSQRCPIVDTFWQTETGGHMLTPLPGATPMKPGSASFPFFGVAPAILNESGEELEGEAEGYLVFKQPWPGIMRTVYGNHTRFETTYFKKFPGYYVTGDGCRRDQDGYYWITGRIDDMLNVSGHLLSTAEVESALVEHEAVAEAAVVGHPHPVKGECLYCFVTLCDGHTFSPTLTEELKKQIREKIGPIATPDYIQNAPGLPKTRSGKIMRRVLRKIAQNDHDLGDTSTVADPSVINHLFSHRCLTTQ

[6] = target: Acetyl-CoA carboxylase 1 (Mus musculus) (UniProt Q5SWU9); experiment: In Vivo effect for the hypolipidemic activity on Acetyl-CoA carboxylase in CF1 mice after 16 days administered orally at a dose of 20 mg/kg; assay type: functional, organism-based; parameters: dose 20 mg/kg; in short: as §2
[7] = system: Rattus norvegicus; experiment: Compound was evaluated for the hypolipidemic activity at 20 mg/kg per day orally for 14 days on triglycerides content in rat small intestine.; assay type: functional; details: route oral
In short: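 Male Sprague–Dawley rats were dosed orally for 14 days. Liver, small intestine and a 24-h fecal collection were lipid-extracted. Extracts were assayed for cholesterol (modified Liebermann–Burchard), triglyceride (enzymatic kit), neutral lipids, phospholipids and protein. Values are % of 1% CMC vehicle control, mean ± SD, N = 6.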

[8] = system: Mus musculus; experiment: In Vivo effect for the hypolipidemic activity on Hepatic lipoprotein lipase in CF1 mice after 16 days administered orally at a dose of 60 mg/kg; assay type: functional; details: route oral; in short: as §2
[9] = target: T1, 3-hydroxy-3-methylglutaryl-coenzyme A reductase (Mus musculus) (UniProt Q01237); experiment: In Vivo effect for the hypolipidemic activity on HMG-CoA reductase in CF1 mice after 16 days of oral administration at a dose of 40 mg/kg; assay type: organism-based; parameters: dose 40 mg/kg; in short: as §2
T1 sequence (whole entry): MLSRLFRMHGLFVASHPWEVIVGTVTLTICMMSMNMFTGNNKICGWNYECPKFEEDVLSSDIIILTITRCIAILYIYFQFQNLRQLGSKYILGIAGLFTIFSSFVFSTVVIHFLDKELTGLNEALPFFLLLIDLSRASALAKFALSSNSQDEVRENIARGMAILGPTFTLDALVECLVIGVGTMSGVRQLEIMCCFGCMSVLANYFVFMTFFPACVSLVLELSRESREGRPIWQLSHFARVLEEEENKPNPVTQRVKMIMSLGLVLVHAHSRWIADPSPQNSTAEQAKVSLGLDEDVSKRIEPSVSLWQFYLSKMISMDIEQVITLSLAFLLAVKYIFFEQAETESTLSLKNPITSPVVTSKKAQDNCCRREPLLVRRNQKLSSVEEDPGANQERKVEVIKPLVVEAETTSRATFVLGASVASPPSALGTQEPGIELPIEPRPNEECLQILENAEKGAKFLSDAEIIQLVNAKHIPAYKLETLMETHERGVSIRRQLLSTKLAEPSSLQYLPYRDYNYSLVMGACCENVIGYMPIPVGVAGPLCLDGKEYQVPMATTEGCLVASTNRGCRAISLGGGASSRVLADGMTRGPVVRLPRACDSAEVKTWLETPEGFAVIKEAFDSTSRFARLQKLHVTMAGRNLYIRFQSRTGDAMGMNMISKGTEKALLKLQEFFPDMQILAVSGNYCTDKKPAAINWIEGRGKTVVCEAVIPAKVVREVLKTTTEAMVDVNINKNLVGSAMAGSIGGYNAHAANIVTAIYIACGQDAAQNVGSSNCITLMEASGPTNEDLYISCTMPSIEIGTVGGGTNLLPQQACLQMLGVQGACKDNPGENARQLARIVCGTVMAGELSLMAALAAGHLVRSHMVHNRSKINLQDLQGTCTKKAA

[10] = system: Mus musculus; experiment: Compound was evaluated for the hypolipidemic activity in CF1 male mice at a dose of 10 mg/kg orally for Serum cholesterol at 9th day.; assay type: functional; details: route oral
In short: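 CF1 male mice received the agent orally in 1% CMC at 10–60 mg/kg per day. Tail-vein blood was taken on days 9 and 16. Serum cholesterol was measured by modified Liebermann–Burchard on duplicate 25-µL samples, and serum triglyceride on day 16 in duplicate 50-µL samples. Values are % of vehicle control, mean ± SD, N = 6; Student's t test.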

[11] = target: T2, Cholesterol 7-alpha-hydroxylase (Cytochrome P450 7A1) (Mus musculus, UniProt Q64505); experiment: In vitro percent Cholesterol 7-alpha-hydroxylase activity in mouse CF1 liver microsomes at 200 uM; parameters: species or system Microsome; details: read-out: Control
T2 sequence (Q64505 whole entry): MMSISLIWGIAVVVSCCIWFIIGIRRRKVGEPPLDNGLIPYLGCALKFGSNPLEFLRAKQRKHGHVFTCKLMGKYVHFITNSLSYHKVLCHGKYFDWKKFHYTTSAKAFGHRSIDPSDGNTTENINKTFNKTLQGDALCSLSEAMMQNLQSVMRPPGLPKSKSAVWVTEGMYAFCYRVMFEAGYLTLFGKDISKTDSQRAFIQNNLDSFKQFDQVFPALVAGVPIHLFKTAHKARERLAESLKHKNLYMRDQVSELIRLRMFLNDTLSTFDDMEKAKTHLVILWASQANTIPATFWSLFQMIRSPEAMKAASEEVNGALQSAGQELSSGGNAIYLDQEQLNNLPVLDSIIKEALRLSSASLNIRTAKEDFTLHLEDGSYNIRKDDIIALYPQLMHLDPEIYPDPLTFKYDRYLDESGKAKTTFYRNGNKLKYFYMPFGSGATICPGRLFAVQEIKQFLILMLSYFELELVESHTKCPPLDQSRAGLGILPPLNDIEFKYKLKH
In short: (§3)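 Mouse liver enzymes assayed in vitro on 10% homogenates of CF1 male mouse liver, with test drug added at 50–200 μM. Each enzyme follows a published procedure. Protein is measured by Lowry. Activity is given as % of untreated control (X ± SD, N = 6).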

[12] = system: Rattus norvegicus; experiment: Compound was evaluated for the hypolipidemic activity at 20 mg/kg per day orally for 14 days on triglycerides content in rat LDL; assay type: functional; details: route oral; in short: as §1
[13] = target: T2, Cholesterol 7-alpha-hydroxylase (Cytochrome P450 7A1); experiment: In vitro percent Cholesterol 7-alpha-hydroxylase activity in mouse CF1 liver microsomes at 50 uM; parameters: species or system Microsome; details: read-out: Control; in short: as §3

SMILES: COc1ccc(C2C(=O)c3ccccc3C2=O)cc1 [ANISINDIONE]
- Control [1]: 72%
- Control [2]: 59%
- Control [3]: 113%
- Control [4]: 57%
- Control [5]: 72%
- Control [6]: 107%
- Control [7]: 89%
- Control [8]: 89%
- Control [9]: 114%
- Control [10]: 82%
- activity at 200 µM [11]: 113%
- Control [12]: 40%
- activity at 50 µM [13]: 106%
